Source: PubChem
Sampled rows, rich in hits. Any-hit rate of the full collection: about 1.3%.
UCH37 DUB inh – inhibitors of human UCH37 deubiquitinase, primary screen, biochemical, Ub-AMC cleavage, fluorescence; AID 588478, 2011; purified proteasome/UCH37; inhibition, % (test concentration not listed); 330,000 tested, 0.33% active; Ubiquitin carboxyl-terminal hydrolase isozyme L5 (Homo sapiens), Q9Y5K5;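 active = mean inhibition over replicate wells above about 20%, limit read from the data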;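 note: 0% = compound-free wells with enzyme and 100% = wells lacking proteasome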
Target sequence (Q9Y5K5 whole entry, looked up): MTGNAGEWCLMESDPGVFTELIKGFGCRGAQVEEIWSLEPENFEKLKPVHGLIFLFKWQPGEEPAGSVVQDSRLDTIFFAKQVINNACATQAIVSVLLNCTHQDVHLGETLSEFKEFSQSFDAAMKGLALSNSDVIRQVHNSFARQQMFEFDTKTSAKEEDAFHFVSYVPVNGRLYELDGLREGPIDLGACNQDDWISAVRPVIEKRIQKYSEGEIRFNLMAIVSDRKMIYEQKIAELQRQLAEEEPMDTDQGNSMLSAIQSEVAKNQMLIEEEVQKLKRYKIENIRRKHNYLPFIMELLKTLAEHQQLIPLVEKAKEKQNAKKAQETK
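Signal – fluorescence, ex 355 nm, em 460 nm · System – Proteasome-bound UCH37 · Input – 0.15 nM proteasome as dispensed · Timing – 30 min preincubation with enzyme, 25 min cleavage at room temperature · Read-out basis – percent inhibition of cleavage signal versus uninhibited and no-proteasome wells · Medium – Tris-HCl pH 7.4 with ATP-MgCl2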
Casp6 inh – human caspase-6 inhibitors, primary screen, biochemical, VEID-R110 fluorescence, single point, set 2 | P55212 | purified caspase-6, Z-VEID-R110 cleavage fluorescence | inhibition, % at 12.5 µM | 350,000 tested, 0.53% active;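 active = mean inhibition across replicates at least about 35%, with every replicate also reaching that limit, limit read from the data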;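 note: 0% = median of neutral control wells and 100% = no fluorescence left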
TDP2 inh – human TDP2 enzyme inhibitors, primary screen, biochemical, epi absorbance, recombinant enzyme | Tyrosyl-DNA phosphodiesterase 2 (Homo sapiens), O95551 | T5PNP hydrolysis, p-nitrophenol absorbance 415 nm | inhibition, % at 12.8 µM | 370,000 tested, 0.34% active | AID 720702, 2013;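 active = inhibition above the mean of all tested compounds plus 3 SD, set per campaign, cut at about 25% in these data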;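 note: 0% = DMSO with enzyme and 100% = buffer with substrate but no TDP2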
Target sequence (O95551 whole entry, looked up): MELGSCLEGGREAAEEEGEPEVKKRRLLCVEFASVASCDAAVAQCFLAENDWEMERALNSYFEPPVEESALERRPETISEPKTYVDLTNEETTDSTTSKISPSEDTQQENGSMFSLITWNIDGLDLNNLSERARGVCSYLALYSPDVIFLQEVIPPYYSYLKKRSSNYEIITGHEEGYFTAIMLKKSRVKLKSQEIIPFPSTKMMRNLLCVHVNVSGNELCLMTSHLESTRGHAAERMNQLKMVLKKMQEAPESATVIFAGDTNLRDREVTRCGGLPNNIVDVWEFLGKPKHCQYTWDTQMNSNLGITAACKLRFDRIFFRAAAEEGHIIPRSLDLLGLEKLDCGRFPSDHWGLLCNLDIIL
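Read-out basis: percent inhibition. System: recombinant human TDP2. Buffer or medium: Mg2+-containing Tris-HCl buffer, pH 7.5. Repeats: single replicate. Timing: reaction 2 h, 37 °C. Benchmarks: high control without enzyme, low control DMSO plus TDP2. Probe or stimulus: 5 mM T5PNP. Doses: 12.8 µM only. Measured by: epi absorbance of p-nitrophenol freed from T5PNP by hydrolysis.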
NSD2 inh – NSD2 histone methyltransferase inhibitors, primary screen, biochemical, AlphaScreen, single concentration, set 2 | 310,000 tested, 0.54% active | NSD2 peptide methylation, 120 min | inhibition, % at 12.5 µM; in the data active = inhibition above about 50%
LEDGF integ inh – blockers of LEDGF/p75-dependent integrase strand transfer – biochemical, TR-FRET, high throughput, primary screen | TR-FRET IN-LEDGF/p75 DNA integration, Eu/Cy5 | inhibition, % at 3.7 µM | 370,000 tested, 0.64% active | HIV-1 integrase (with human LEDGF/p75);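 active = inhibition above the screen-wide mean plus 3 SD, cut at about 13% in these data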;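 note: signal is the Cy5 over europium emission ratio at 671 and 618 nm; 0% = plate median of compound wells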
* hit, by the source's call; nt = no result given.

SMILES | UCH37 DUB inh | Casp6 inh | TDP2 inh | NSD2 inh | LEDGF integ inh
COc1ccc(S(=O)(=O)c2c(N)n(Cc3ccco3)c3nc4ccccc4nc23)cc1 | -93.3 | nt | -0.7 | -4.4 | 14.6*
Nc1nc(N)c(N=Nc2ccc(S(N)(=O)=O)cc2)c(=O)[nH]1 | nt | 0.8 | -13.7 | -0.7 | 3.0
Cc1cccc2cc(-c3nc4c(C)cccn4c3NCc3ccco3)c(=O)[nH]c12 | 24.7* | nt | 6.5 | -0.3 | 1.5
Cc1ccc(S(=O)(=O)/N=C2\C(=O)c3ccccc3C([O-])=C2n2cc[n+](CCC(C)C)c2)cc1 | 31.1* | nt | nt | nt | nt
CN1CCN(c2cc(CNC[C@H]3O[C@@H](n4cnc5c(=O)[nH]c(N)nc54)[C@H](O)[C@@H]3O)ccc2F)CC1 | nt | 54.0* | 8.4 | nt | -3.8
COc1cccc(C=NNC(=O)CCc2c(C)n[nH]c2C)c1O | -5.7 | nt | nt | nt | nt
CN(C(=S)NC(=O)C12CC3CC(CC(C3)C1)C2)c1ccc(O)cc1 | -0.5 | 18.1 | 18.7 | 2.1 | 15.3*
O=C(CN1CCN(S(=O)(=O)c2ccc(Cl)cc2)CC1)c1ccc(O)c(O)c1 | 5.5 | nt | nt | 121.3* | nt
Cc1c(C(=O)NN=Cc2ccccc2)sc(=S)n1C | 4.3 | nt | nt | nt | nt
O=C(O)CCNc1cc(N2CCN(C(=O)c3ccco3)CC2)c2noc3c2c1C(=O)c1ccccc1-3 | nt | 26.5 | 38.0* | nt | -0.7
O=C1NC(c2ccccc2)=N/C1=C/c1ccco1 | nt | 39.2* | -2.2 | 4.0 | 11.1
Cc1nc(C(=O)NCCO)cc2c1[nH]c1ccccc12 | -63.8 | 1.7 | -9.2 | -1.6 | 7.3
C=CC#CC[N+]1(CC#Cc2ccccc2)CCOCC1 | 28.8* | -28.9 | -3.9 | nt | -4.8
CC(=NNC(=O)c1ccccc1)C(=NO)C(=O)Nc1ccccc1 | 2.3 | nt | nt | nt | nt
O=C1NN(c2ccccc2)C(=O)/C1=C/c1ccc(Sc2ccc(Cl)cc2)o1 | 11.6 | 39.8* | 1.6 | nt | -3.8
C=CCOc1ccc(C(c2c(C(=O)O)[nH]c3ccccc23)c2c(C(=O)O)[nH]c3ccccc23)cc1 | -0.8 | 47.7* | 15.5 | 31.8 | 6.9
COc1cc(/C=C2\SC(=S)N(C(C(=O)O)c3ccccc3)C2=O)cc(OC)c1OC (configuration not stated) | 5.6 | 5.3 | -1.2 | 9.0 | -3.3
Cc1ccc2nc(Cl)c(C=NNC(=O)[C@H]3C[C@@H]3c3ccccc3)cc2c1 | -1.9 | nt | nt | nt | nt
CCOc1ccc2c(c1)C(NC(C)=O)C(=O)N2CCN1CCOCC1 (configuration not stated) | 12.0 | 55.1* | 15.0 | nt | 6.8
Cc1ccccc1OC(C)C(=O)NC1CCCC1 (configuration not stated) | 28.3* | nt | 1.7 | 0.7 | -1.9
COc1cccc2c1C(=O)C=C(C)C2=O | 18.5 | 3.3 | 0.3 | 8.0 | -2.7
O=S(=O)(O)c1ccc(NN=Cc2ccccc2O)cc1 | 22.6* | 26.7 | 0.3 | 3.2 | 6.3
COc1ccccc1C1C2=C(N=c3s/c(=C/c4cccc(OCC(=O)O)c4)c(=O)n31)c1ccccc1CC2 (configuration not stated) | nt | 37.9* | -6.6 | 7.1 | 2.8
CCN(CC)C(=O)c1[nH]cnc1C(=O)N[C@@H](C)C(=O)OC(C)(C)C | 31.8* | -4.2 | 4.0 | nt | -0.8
NS(=O)(=O)c1ccc2c(c1)C(=NO)c1cc(S(N)(=O)=O)ccc1-2 | -10.3 | 1.8 | 8.7 | -1.6 | -2.1
SMILES | UCH37 DUB inh | Casp6 inh | TDP2 inh | NSD2 inh | LEDGF integ inh
CCn1c(SCC(=O)NCCOc2ccccc2)nc2ccccc2c1=O | 27.5* | nt | -17.9 | 35.2 | -3.4
O=C(C[C@H]1C[C@H]2c3cc(NC(=O)Nc4ccccc4F)ccc3O[C@H]2[C@H](CO)O1)NC1CCCC1 | nt | 4.1 | nt | nt | nt
COc1cc(C=NN=Cc2cc(OC)c(O)c(OC)c2)cc(OC)c1O | 18.8 | nt | nt | nt | nt
O=[N+]([O-])c1ccc2nc(-c3ccccc3[N+](=O)[O-])[nH]c2c1 | 5.9 | 38.4* | 6.7 | 2.2 | -1.5
CC1(C)Cc2ccccc2C(=O)N1 | 25.7* | nt | -10.9 | -5.5 | -0.6
O=C(OC1CCOC1=O)c1ccc(Cl)c(S(=O)(=O)N2CCOCC2)c1 (configuration not stated) | 0.7 | 40.4* | -4.6 | 1.6 | 2.1
O=C(Nc1cccc(-c2ccccc2)c1)N1CCN(C(=O)Nc2cccc(-c3ccccc3)c2)CC1 | 1.4 | 38.7* | -12.7 | 0.7 | -2.1
C#CCOc1ccc(Br)cc1C=NO | 1.1 | nt | nt | nt | nt
S=c1[nH]c2ncccc2o1 | 6.1 | 2.6 | -22.7 | 11.7 | 2.3
Cc1ccc(C=Nn2c(COc3ccccc3)n[nH]c2=S)cc1 | 4.2 | nt | nt | nt | nt
CCC(=O)c1ccc(N2CCN(C(=O)c3ccccc3)CC2)c(F)c1 | 6.6 | 88.4* | 3.0 | -0.2 | -0.4
CC1CCc2[nH]c3ccc(C(=O)O)cc3c2C1 (configuration not stated) | 4.5 | 48.4* | -15.9 | 0.4 | -0.5
COCC(=O)N1[C@@H]2CN(C(=O)Nc3ccccc3F)c3ccccc3[C@@H]2[C@@H]1CO | nt | 35.7* | nt | nt | nt
O=C([C@H]1[C@H](CO)[C@H]2Cn3c(cccc3=O)[C@H]2N1Cc1cc(F)ccc1F)N1CCOCC1 | nt | 36.6* | nt | nt | nt
COc1ccccc1CN=Cc1[nH]c2ccc(Br)c(Cl)c2c1O | 3.2 | nt | -0.1 | 7.3 | 0.8
O=C(CSc1nnc(-c2ccco2)n1-c1ccccc1Cl)Nc1cccc(C(=O)O)c1 | 4.0 | 55.4* | 18.4 | 6.8 | -0.2
Cc1ccc(N2C(=O)CCC2(C(N)=O)c2ccccc2)cc1 (configuration not stated) | -1.2 | -0.3 | -0.1 | -3.6 | -1.6
CC1=NN(c2ccc(C)c(C)c2)C(=O)/C1=C\C=C\c1ccc([N+](=O)[O-])o1 | 4.7 | 47.2* | -12.3 | 2.5 | 11.9
O=C(/C=C/c1ccccc1)C1C(=O)c2ccccc2C1=O | 7.9 | nt | 1.1 | -0.4 | -1.1
FC(F)Oc1ccc(C=NN2CCCCC2)c(OC(F)F)c1 | 0.5 | nt | nt | nt | nt
CC(CC1CC(C)(C)OC1=O)=NNc1nc(-c2ccccc2)cs1 (configuration not stated) | 1.0 | nt | nt | nt | nt
CN(/C=C/C(=C\C=[N+](C)c1ccccc1)OCCCS(=O)(=O)[O-])c1ccccc1 | 20.1* | 18.7 | -6.2 | nt | -4.1
O=C(NCC1CCCO1)C(c1ccc(F)cc1)N(CC1CCCO1)C(=O)c1ccc(-c2ccccc2)[nH]1 (configuration not stated) | 0.0 | 48.3* | -23.9 | 2.2 | 2.0
COc1cc(/C=C2/C(=O)NN(c3ccc(Cl)c(Cl)c3)C2=O)cc([N+](=O)[O-])c1O | 21.6* | nt | -11.8 | 32.8 | 5.8
CC(CC(=O)NC12CC3CC(CC(C3)C1)C2)=NNC(=O)c1cnccn1 | -0.3 | nt | nt | nt | nt
SMILES | UCH37 DUB inh | Casp6 inh | TDP2 inh | NSD2 inh | LEDGF integ inh
Nc1nnc(-c2ccco2)s1 | 0.6 | nt | 2.4 | 1.3 | -1.8
COC/C=C/C1=CC2=CC(=O)C(C)(OC(=O)c3cnc4ccccc4n3)C(=O)C2=CN1Cc1ccc(OC)cc1 (configuration not stated) | 4.7 | 5.0 | 3.9 | nt | 12.0
C[n+]1ccccc1C1CCCCC1=NNc1ccc([N+](=O)[O-])cc1[N+](=O)[O-] (configuration not stated) | 1.0 | nt | nt | nt | nt
O=C(CCC1CCCCC1)NCc1ccc(F)cc1 | 0.7 | -2.5 | 5.7 | -1.0 | -2.2
CN(C)c1ccc(C=c2c3ccccc3n3c2cc(-c2ccc(Cl)cc2)[n+]3C)cc1 | nt | -2.8 | 12.2 | nt | 4.3
Cc1cc(C)c(NC(=O)c2cc(C(=O)O)ccc2C(=O)O)c([N+](=O)[O-])c1 | 46.6* | -0.5 | 0.4 | nt | 6.8
COc1ccccc1C=NNC(=O)C(=O)N1CCN(c2ccccc2OC)CC1 | -0.5 | nt | nt | nt | nt
